Measured values as given in ChEMBL document CHEMBL1144440, “A-ring-substituted estrogen-3-O-sulfamates: potent multitargeted anticancer agents” (J Med Chem, 2005).

What was measured:
[1] = Mean graph midpoint (MGM) against a panel of human tumor cell lines; format: functional
Procedure, shortened: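 NCI 55 cell line panel; mean graph midpoint is the mean concentration giving 50% growth inhibition across all cell lines successfully evaluated; tested range 10^-4 to 10^-8 M, so 0.01 µM is the […] possible value.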

[2] = tested on: SN12C; assay: Concentration required to inhibit the growth of SN12C human renal cancer cells by 50%; format: functional
Procedure, shortened: (§1)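 NCI 55 human cancer cell line panel screen; GI50 is the concentration giving 50% growth inhibition; compounds tested over 10^-4 to 10^-8 M.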

[3] = tested on: DU-145; assay: Concentration required to inhibit the growth of DU-145 human prostate cancer cells by 50%; format: functional; procedure, shortened: as §1
[4] = tested on: SF-539; assay: Concentration required to inhibit the growth of SF-539 human CNS cancer cells by 50%; format: functional; procedure, shortened: as §1
[5] = Concentration required to inhibit the growth of HOP-6 human lung cancer cells by 50%; format: functional; settings: Cancer cell lines; procedure, shortened: as §1
[6] = tested on: HCT-116; assay: Concentration required to inhibit the growth of HCT116 human colon cancer cells by 50%; format: functional; procedure, shortened: as §1
[7] = tested on: MDA-MB-435; assay: Concentration required to inhibit the growth of MDA-MB-435 human breast cancer cells by 50%; format: functional; procedure, shortened: as §1
[8] = tested on: MCF7; assay: Inhibition of the growth of human breast cancer MCF-7 cells done for 96 hr at 37 degree C with compound; settings: MCF7, 96 h
[9] = tested on: OVCAR-3; assay: Concentration required to inhibit the growth of OVCAR-3 human ovarian cancer cells by 50%; format: functional; procedure, shortened: as §1
[10] = biological target: T1, Steryl-sulfatase (Homo sapiens, UniProt P08842); assay: Inhibitory concentration against steroid sulfatase in placental microsomes; design: species or system Placenta
T1 sequence (P08842 whole entry): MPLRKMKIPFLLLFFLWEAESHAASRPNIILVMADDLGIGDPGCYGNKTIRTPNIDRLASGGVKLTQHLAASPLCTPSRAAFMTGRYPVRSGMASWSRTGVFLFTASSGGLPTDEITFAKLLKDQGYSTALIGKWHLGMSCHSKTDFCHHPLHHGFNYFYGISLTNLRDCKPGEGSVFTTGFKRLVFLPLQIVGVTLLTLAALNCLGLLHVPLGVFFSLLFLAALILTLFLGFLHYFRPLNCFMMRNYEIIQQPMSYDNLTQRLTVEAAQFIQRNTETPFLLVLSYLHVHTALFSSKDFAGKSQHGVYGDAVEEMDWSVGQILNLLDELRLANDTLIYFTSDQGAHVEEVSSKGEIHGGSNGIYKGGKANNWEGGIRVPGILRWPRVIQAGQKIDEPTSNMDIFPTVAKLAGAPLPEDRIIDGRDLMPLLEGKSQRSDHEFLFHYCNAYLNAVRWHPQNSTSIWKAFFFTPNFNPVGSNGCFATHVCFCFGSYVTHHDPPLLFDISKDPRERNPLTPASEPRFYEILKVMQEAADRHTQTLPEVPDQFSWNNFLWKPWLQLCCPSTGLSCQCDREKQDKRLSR

[11] = tested on: Mus musculus; assay: Reduction of tumor growth in female mice transplanted with xenografts derived from MDA-MB-435 (ER-) human breast cancer cells after 28 days of treatment at 20 mg/kg oral dose; format: functional, organism-based; design: dose 20 mg/kg, route oral; settings: MDA-MB-435, 672 h
Procedure, shortened: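 Oral daily dosing for 28 days. Drug was dissolved in minimal THF, then diluted with propylene glycol. Vehicle controls received THF/propylene glycol. Groups were 12 female mice bearing MDA-MB-435 xenografts, with dosing started at 100-200 mm³. Tumour length and width were measured weekly, volume = l × w²/2, and monitoring continued 28 days after dosing. Growth was compared with controls by Student's t test.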

[12] = tested on: UACC-62; assay: Concentration required to inhibit the growth of UACC-62 human melanoma cells by 50%; format: functional; procedure, shortened: as §1

| SMILES | MGM [1] [µM] | GI50 [2] [µM] | GI50 [3] [µM] | GI50 [4] [µM] | GI50 [5] [µM] | GI50 [6] [µM] | GI50 [7] [µM] | GI50 [8] [µM] | GI50 [9] [µM] | further results |
| --- | --- | --- | --- | --- | --- | --- | --- | --- | --- | --- |
| CCc1cc2c(cc1O)CC[C@@H]1[C@@H]2CC[C@]2(C)[C@@H](O)CC[C@@H]12 | 6.5 | 7.3 | 11 | 3.3 | 6.1 | 3.5 | 1.7 | 10.5 | 2.9 | – |
| COc1cc2c(cc1O)CC[C@@H]1[C@@H]2CC[C@]2(C)C(=O)CC[C@@H]12 | – | – | – | – | – | – | – | 21.3 | – | – |
| COc1cc2c(cc1OS(N)(=O)=O)CC[C@@H]1[C@@H]2CC[C@]2(C)[C@@H](O)CC[C@@H]12 | – | – | – | – | – | – | – | – | – | IC50 [10]: 0.034 µM; IC50 [11]: 33 µM |
| C[C@]12CC[C@@H]3c4ccc(OS(N)(=O)=O)cc4CC[C@H]3[C@@H]1CCC2=O [EMATE] | – | – | – | – | – | – | – | – | – | IC50 [10]: 0.022 µM |
| C[C@]12CC[C@@H]3c4cc(I)c(OS(N)(=O)=O)cc4CC[C@H]3[C@@H]1CCC2=O | – | – | – | – | – | – | – | 1.59 | – | – |
| CCSc1cc2c(cc1O)CC[C@@H]1[C@@H]2CC[C@]2(C)[C@@H](O)CC[C@@H]12 | 10 | 18 | 24 | 16 | 16 | 8.5 | 2 | 23.2 | 14 | GI50 [12]: 11 µM |
| COc1cc2c(cc1O)CC[C@@H]1[C@@H]2CC[C@]2(C)[C@@H](O)CC[C@@H]12 [2-METHOXYESTRADIOL] | 1.3 | 0.95 | 1.8 | 0.32 | 0.7 | 0.47 | 0.08 | – | 0.21 | GI50 [12]: 0.36 µM |
| C[C@]12CC[C@@H]3c4cc(S(C)(=O)=O)c(O)cc4CC[C@H]3[C@@H]1CCC2=O | – | – | – | – | – | – | – | 66 | – | – |
| COc1cc2c(cc1OS(N)(=O)=O)CC[C@@H]1[C@@H]2CC[C@]2(C)C(=O)CC[C@@H]12 | 0.095 | 0.6 | 0.32 | 0.12 | 0.16 | 0.065 | < 0.01 | 0.3 | < 0.01 | IC50 [10]: 0.042 µM; GI50 [12]: 0.017 µM |
| CCOc1cc2c(cc1OS(N)(=O)=O)CC[C@@H]1[C@@H]2CC[C@]2(C)C(=O)CC[C@@H]12 | – | – | – | – | – | – | – | 4.84 | – | IC50 [10]: 0.89 µM |
| CSc1cc2c(cc1OS(N)(=O)=O)CC[C@@H]1[C@@H]2CC[C@]2(C)C(=O)CC[C@@H]12 | 0.229 | 0.76 | 22 | 0.045 | 35 | 0.088 | < 0.01 | 0.4 | 0.012 | IC50 [10]: 0.12 µM; GI50 [12]: 0.052 µM |
| CCSc1cc2c(cc1OS(N)(=O)=O)CC[C@@H]1[C@@H]2CC[C@]2(C)[C@@H](O)CC[C@@H]12 | – | – | – | – | – | – | – | 23.4 | – | – |
| COc1cc2c(cc1OS(=O)(=O)N(C)C)CC[C@@H]1[C@@H]2CC[C@]2(C)C(=O)CC[C@@H]12 | – | – | – | – | – | – | – | > 10 | – | – |
| CCSc1cc2c(cc1O)CC[C@@H]1[C@@H]2CC[C@]2(C)C(=O)CC[C@@H]12 | – | – | – | – | – | – | – | 31.9 | – | – |
| CSc1cc2c(cc1O)CC[C@@H]1[C@@H]2CC[C@]2(C)C(=O)CC[C@@H]12 | 20.4 | 19 | 85 | 14 | 27 | 20 | 12 | 33.4 | 22 | GI50 [12]: 12 µM |
| CSc1cc2c(cc1O)CC[C@@H]1[C@@H]2CC[C@]2(C)[C@@H](O)CC[C@@H]12 | – | – | – | – | – | – | – | 3.96 | – | – |
| COc1cc2c(cc1OS(=O)(=O)NC(C)=O)CC[C@@H]1[C@@H]2CC[C@]2(C)C(=O)CC[C@@H]12 | – | – | – | – | – | – | – | 168 | – | – |
| C[C@]12CC[C@@H]3c4cc(Br)c(O)cc4CC[C@H]3[C@@H]1CCC2=O | – | – | – | – | – | – | – | 33 | – | – |
| CSc1cc2c(cc1OS(N)(=O)=O)CC[C@@H]1[C@@H]2CC[C@]2(C)[C@@H](O)CC[C@@H]12 | – | – | – | – | – | – | – | 0.43 | – | – |
| C[C@]12CC[C@@H]3c4cc(I)c(O)cc4CC[C@H]3[C@@H]1CCC2=O | – | – | – | – | – | – | – | 38 | – | – |
| CCc1cc2c(cc1O)CC[C@@H]1[C@@H]2CC[C@]2(C)C(=O)CC[C@@H]12 | – | – | – | – | – | – | – | 57.6 | – | – |
| CCc1cc2c(cc1OS(N)(=O)=O)CC[C@@H]1[C@@H]2CC[C@]2(C)[C@@H](O)CC[C@@H]12 | 0.016 | 0.04 | < 0.01 | < 0.01 | < 0.01 | < 0.01 | < 0.01 | 0.07 | < 0.01 | IC50 [10]: 1 µM; GI50 [12]: < 0.01 µM |
| C[C@]12CC[C@@H]3c4cc(Br)c(OS(N)(=O)=O)cc4CC[C@H]3[C@@H]1CCC2=O | – | – | – | – | – | – | – | 6.95 | – | – |
| CCOc1cc2c(cc1OS(N)(=O)=O)CC[C@@H]1[C@@H]2CC[C@]2(C)[C@@H](O)CC[C@@H]12 | – | – | – | – | – | – | – | 0.61 | – | – |
| CCc1cc2c(cc1OS(N)(=O)=O)CC[C@@H]1[C@@H]2CC[C@]2(C)C(=O)CC[C@@H]12 | 0.014 | < 0.01 | < 0.01 | < 0.01 | < 0.01 | < 0.01 | < 0.01 | 0.34 | < 0.01 | IC50 [10]: 1.8 µM; GI50 [12]: < 0.01 µM |
| CCOc1cc2c(cc1O)CC[C@@H]1[C@@H]2CC[C@]2(C)C(=O)CC[C@@H]12 | – | – | – | – | – | – | – | 9.04 | – | – |
| C[S+]([O-])c1cc2c(cc1O)CC[C@@H]1[C@@H]2CC[C@]2(C)C(=O)CC[C@@H]12 (some centres undefined) | – | – | – | – | – | – | – | > 10 | – | – |
| CCSc1cc2c(cc1OS(N)(=O)=O)CC[C@@H]1[C@@H]2CC[C@]2(C)C(=O)CC[C@@H]12 | 5.62 | 11 | 13 | 1.4 | 6.9 | 3.2 | 2.2 | 35.2 | 2.3 | GI50 [12]: 5.9 µM |
| Cc1cc2c(cc1OS(N)(=O)=O)CC[C@@H]1[C@@H]2CC[C@]2(C)C(=O)CC[C@@H]12 | – | – | – | – | – | – | – | 0.26 | – | – |
